Article PMC8526772 (The Journal of Biological Chemistry, 2021)
Positions count from the first letter of the chain named.

Legend:
Test in all cases: fluorescence-binding assay
JHAMT1 = molecular target: T1, JHAMT1 (Bombyx mori, UniProt Q767F1)
T1 sequence (Q767F1 1-278): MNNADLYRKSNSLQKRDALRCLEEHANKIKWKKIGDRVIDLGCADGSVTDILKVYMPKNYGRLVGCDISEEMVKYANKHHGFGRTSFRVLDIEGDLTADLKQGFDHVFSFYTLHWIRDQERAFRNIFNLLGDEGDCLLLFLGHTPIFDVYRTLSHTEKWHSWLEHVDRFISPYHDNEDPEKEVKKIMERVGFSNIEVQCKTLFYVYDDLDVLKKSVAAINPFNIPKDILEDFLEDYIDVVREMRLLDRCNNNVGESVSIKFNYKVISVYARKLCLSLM
In short: (§1)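 Intrinsic tryptophan fluorescence quenching used 2 μM recombinant B. mori JHAMT (wild type or point mutant) in 20 mM Tris-HCl pH 8.0, 200 mM NaCl, equilibrated 2 min at 25 °C. Ligand was titrated at final 0–1.5 mM SAM (cofactor binding) or 0–0.1 mM FA (substrate binding). Excitation was 280 nm with emission recorded 300–450 nm. Kd was fitted from quenching data as mean ± s.d. of n = 3.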

JHAMT1-D^91A = molecular target: T2, JHAMT1-D^91A (Bombyx mori, UniProt Q767F1, D91A)
T2 sequence (Q767F1 1-278 D91A): T1 sequence (Q767F1 1-278) with D91A
In short: as §1

JHAMT2-D^92A = molecular target: T3, JHAMT2-D^92A (Bombyx mori, UniProt A0A8M0FGR8, D92A)
T3 sequence (A0A8M0FGR8 1-267 D92A): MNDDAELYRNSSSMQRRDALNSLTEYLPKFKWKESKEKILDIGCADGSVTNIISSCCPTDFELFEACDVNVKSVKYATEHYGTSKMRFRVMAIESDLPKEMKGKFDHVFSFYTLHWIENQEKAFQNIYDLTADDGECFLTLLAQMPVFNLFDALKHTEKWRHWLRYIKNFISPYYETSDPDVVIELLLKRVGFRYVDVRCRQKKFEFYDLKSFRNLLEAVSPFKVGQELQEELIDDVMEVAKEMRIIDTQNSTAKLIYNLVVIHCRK
In short: as §1

JHAMT2 = molecular target: T4, JHAMT2 (Bombyx mori, UniProt A0A8M0FGR8)
T4 sequence (A0A8M0FGR8 1-267): T3 sequence (A0A8M0FGR8 1-267 D92A) with A92D
In short: as §1

JHAMT2-T^113A = molecular target: T5, JHAMT2-T^113A (Bombyx mori, UniProt A0A8M0FGR8, T113A)
T5 sequence (A0A8M0FGR8 1-267 T113A): T3 sequence (A0A8M0FGR8 1-267 D92A) with A92D, T113A
In short: as §1

JHAMT1-T^112A = molecular target: T6, JHAMT1-T^112A (Bombyx mori, UniProt Q767F1, T112A)
T6 sequence (Q767F1 1-278 T112A): T1 sequence (Q767F1 1-278) with T112A
In short: as §1

C[S+](CC[C@H](N)C(=O)[O-])C[C@H]1O[C@@H](n2cnc3c(N)ncnc32)[C@H](O)[C@@H]1O (stereo partly drawn) [SAM, S-adenosyl-L-methionine]
Kd (JHAMT1): 38.7 ± 3.42 µM
Kd (JHAMT1-D^91A): 229 ± 18.1 µM
Kd (JHAMT2-D^92A): 261 ± 18.1 µM
Kd (JHAMT2): 42.6 ± 5.83 µM
Kd (JHAMT2-T^113A): 144 ± 9.91 µM
Kd (JHAMT1-T^112A): 191 ± 12.7 µM
